pIC50: −log10 of the molar value. Each block holds one compound with its values, some of them ahead of it.
Tests used:
HeLa [1] = test: Cytostatic activity against human HeLa cells assessed as inhibition of cell proliferation after 72 hrs by MTT assay; assay type: functional, cell-based
Outline: (§1)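 Monolayer cells grown in DMEM with 10% FBS were seeded on day 0 at 3000–6000 cells/well, set by each line's doubling time. Agents were added the next step in five 10-fold dilutions (0.01–100) for 72 h, with DMSO ≤0.1% and a solvent control. MTT absorbance was converted to percentage growth versus untreated wells on the same plate. Where all PGs exceeded 50, the top concentration was reported as ">". ANOVA/Tukey, p<0.05.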

MCF7 [2] = test: Cytostatic activity against human MCF7 cells assessed as inhibition of cell proliferation after 72 hrs by MTT assay; assay type: functional, cell-based; conditions: MCF7, 72 h; outline: as §1
HepG2 = test: Cytostatic activity against human HepG2 cells assessed as inhibition of cell proliferation after 72 hrs by MTT assay; assay type: functional, cell-based; conditions: HepG2, 72 h; outline: as §1
SW-620 = test: Cytostatic activity against human SW620 cells assessed as inhibition of cell proliferation after 72 hrs by MTT assay; assay type: functional, cell-based; conditions: SW-620, 72 h; outline: as §1
MIA PaCa-2 = test: Cytostatic activity against human MIAPaCa2 cells assessed as inhibition of cell proliferation after 72 hrs by MTT assay; assay type: functional, cell-based; conditions: MIA PaCa-2, 72 h; outline: as §1
WI-38 = test: Cytotoxicity against human WI38 cells assessed as inhibition of cell proliferation after 72 hrs by MTT assay; assay type: cell-based; conditions: WI-38, 72 h; outline: as §1
HeLa [3] = test: Induction of cell cycle arrest in human HeLa cells assessed as accumulation at G1 phase at 5 uM after 24 hrs by flow cytometry relative to control; assay type: functional
Outline: (§2)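 Cells were seeded at 3×10⁵ per well in 6-well plates and treated after overnight incubation for 24 and 48 h. They were trypsinized, washed three times in PBS, fixed in cold ethanol and stored at −20 °C. Pellets were washed twice in PBS and treated with RNase A at 37 °C for 15 min, then stained with PI for 30 min in the dark. DNA content was measured by flow cytometry.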

HeLa [4] = test: Induction of cell cycle arrest in human HeLa cells assessed as accumulation at G2/M phase at 5 uM after 24 hrs by flow cytometry relative to control; assay type: functional; outline: as §2
HeLa [5] = test: Induction of cell cycle arrest in human HeLa cells assessed as accumulation at S phase at 5 uM after 24 hrs by flow cytometry relative to control; assay type: functional; outline: as §2
HeLa [6] = test: Induction of cell cycle arrest in human HeLa cells assessed as accumulation at subG1 phase at 5 uM after 24 hrs by flow cytometry relative to control; assay type: functional; outline: as §2
HeLa [7] = test: Induction of cell cycle arrest in human HeLa cells assessed as accumulation at G1 phase at 5 uM after 48 hrs by flow cytometry relative to control; assay type: functional; outline: as §2
HeLa [8] = test: Induction of cell cycle arrest in human HeLa cells assessed as accumulation at G2/M phase at 5 uM after 48 hrs by flow cytometry relative to control; assay type: functional; outline: as §2
HeLa [9] = test: Induction of cell cycle arrest in human HeLa cells assessed as accumulation at S phase at 5 uM after 48 hrs by flow cytometry relative to control; assay type: functional; outline: as §2
HeLa [10] = test: Induction of cell cycle arrest in human HeLa cells assessed as accumulation at subG1 phase at 5 uM after 48 hrs by flow cytometry relative to control; assay type: functional; outline: as §2
HeLa [11] = test: Induction of cell cycle arrest in human HeLa cells assessed as accumulation at G1 phase at 10 uM after 24 hrs by flow cytometry (reference value: 44.8 +/- 11.2%); assay type: functional; outline: as §2
HeLa [12] = test: Induction of cell cycle arrest in human HeLa cells assessed as accumulation at G2/M phase at 10 uM after 24 hrs by flow cytometry (reference value: 10.9 +/- 2.6%); assay type: functional; outline: as §2
HeLa [13] = test: Induction of cell cycle arrest in human HeLa cells assessed as accumulation at S phase at 10 uM after 24 hrs by flow cytometry (reference value: 44.4 +/- 8.7%); assay type: functional; outline: as §2
HeLa [14] = test: Induction of cell cycle arrest in human HeLa cells assessed as accumulation at subG1 phase at 10 uM after 24 hrs by flow cytometry (reference value: 0.49 +/- 0.2%); assay type: functional; outline: as §2
HeLa [15] = test: Induction of cell cycle arrest in human HeLa cells assessed as accumulation at G1 phase at 10 uM after 48 hrs by flow cytometry (reference value: 56.1 +/- 0.1%); assay type: functional; outline: as §2
HeLa [16] = test: Induction of cell cycle arrest in human HeLa cells assessed as accumulation at G2/M phase at 10 uM after 48 hrs by flow cytometry (reference value: 3.25 +/- 0.1%); assay type: functional; outline: as §2
HeLa [17] = test: Induction of cell cycle arrest in human HeLa cells assessed as accumulation at S phase at 10 uM after 48 hrs by flow cytometry (reference value: 40.6 +/- 0.1%); assay type: functional; outline: as §2
HeLa [18] = test: Induction of cell cycle arrest in human HeLa cells assessed as accumulation at subG1 phase at 10 uM after 48 hrs by flow cytometry (reference value: 0.16 +/- 0.01%); assay type: functional; outline: as §2
MCF7 [19] = test: Induction of cell cycle arrest in human MCF7 cells assessed as accumulation at G1 phase at 5 uM after 24 hrs by flow cytometry (reference value: 50.7 +/- 3.1%); assay type: functional; outline: as §2
MCF7 [20] = test: Induction of cell cycle arrest in human MCF7 cells assessed as accumulation at G2/M phase at 5 uM after 24 hrs by flow cytometry (reference value: 15.9 +/- 2.7%); assay type: functional; outline: as §2
MCF7 [21] = test: Induction of cell cycle arrest in human MCF7 cells assessed as accumulation at S phase at 5 uM after 24 hrs by flow cytometry (reference value: 33.4 +/- 0.4%); assay type: functional; outline: as §2
MCF7 [22] = test: Induction of cell cycle arrest in human MCF7 cells assessed as accumulation at subG1 phase at 5 uM after 24 hrs by flow cytometry (reference value: 0.68 +/- 0.4%); assay type: functional; outline: as §2
MCF7 [23] = test: Induction of cell cycle arrest in human MCF7 cells assessed as accumulation at G1 phase at 10 uM after 24 hrs by flow cytometry (reference value: 50.7 +/- 3.1%); assay type: functional; outline: as §2
MCF7 [24] = test: Induction of cell cycle arrest in human MCF7 cells assessed as accumulation at G2/M phase at 10 uM after 24 hrs by flow cytometry (reference value: 15.9 +/- 2.7%); assay type: functional; outline: as §2
MCF7 [25] = test: Induction of cell cycle arrest in human MCF7 cells assessed as accumulation at S phase at 10 uM after 24 hrs by flow cytometry (reference value: 33.4 +/- 0.4%); assay type: functional; outline: as §2
MCF7 [26] = test: Induction of cell cycle arrest in human MCF7 cells assessed as accumulation at subG1 phase at 10 uM after 24 hrs by flow cytometry (reference value: 0.68 +/- 0.4%); assay type: functional; outline: as §2
MCF7 [27] = test: Induction of cell cycle arrest in human MCF7 cells assessed as accumulation at G1 phase at 5 uM after 48 hrs by flow cytometry (reference value: 52.3 +/- 6.1%); assay type: functional; outline: as §2
MCF7 [28] = test: Induction of cell cycle arrest in human MCF7 cells assessed as accumulation at G2/M phase at 5 uM after 48 hrs by flow cytometry (reference value: 6.82 +/- 0.3%); assay type: functional; outline: as §2
MCF7 [29] = test: Induction of cell cycle arrest in human MCF7 cells assessed as accumulation at S phase at 5 uM after 48 hrs by flow cytometry (reference value: 40.9 +/- 5.7%); assay type: functional; outline: as §2
MCF7 [30] = test: Induction of cell cycle arrest in human MCF7 cells assessed as accumulation at subG1 phase at 5 uM after 48 hrs by flow cytometry (reference value: 0.51 +/- 0.01%); assay type: functional; outline: as §2
MCF7 [31] = test: Induction of cell cycle arrest in human MCF7 cells assessed as accumulation at G1 phase at 10 uM after 48 hrs by flow cytometry (reference value: 52.3 +/- 6.1%); assay type: functional; outline: as §2
MCF7 [32] = test: Induction of cell cycle arrest in human MCF7 cells assessed as accumulation at G2/M phase at 10 uM after 48 hrs by flow cytometry (reference value: 6.82 +/- 0.3%); assay type: functional; outline: as §2
MCF7 [33] = test: Induction of cell cycle arrest in human MCF7 cells assessed as accumulation at S phase at 10 uM after 48 hrs by flow cytometry (reference value: 40.9 +/- 5.7%); assay type: functional; outline: as §2
MCF7 [34] = test: Induction of cell cycle arrest in human MCF7 cells assessed as accumulation at subG1 phase at 10 uM after 48 hrs by flow cytometry (reference value: 0.51 +/- 0.01%); assay type: functional; outline: as §2

Compound: O=C1O[C@H]([C@@H](O)Cn2ccc(NC(=O)c3ccccc3)nc2=O)C(OCc2ccccc2)=C1OCc1ccccc1
- pIC50 (HeLa [1]): 4.45
- pIC50 (MCF7 [2]): 5.32
- pIC50 (HepG2): 4.21
- pIC50 (SW-620): < 4.00
- pIC50 (MIA PaCa-2): < 4.00
- pIC50 (WI-38): 5.05

Compound: Nc1ncn(C/C=C2\OC(=O)C(O)=C2OCc2ccccc2)c(=O)n1
- pIC50 (HeLa [1]): < 4.00
- pIC50 (MCF7 [2]): < 4.00
- pIC50 (HepG2): < 4.00
- pIC50 (SW-620): < 4.00
- pIC50 (MIA PaCa-2): < 4.00
- pIC50 (WI-38): < 4.00

Compound: O=C1O/C(=C\Cn2ccc(NC(=O)c3ccccc3)nc2=O)C(OCc2ccccc2)=C1OCc1ccccc1
- Activity (HeLa [3]): 47.1%
- Activity (HeLa [4]): 13.1%
- Activity (HeLa [5]): 39.9%
- Activity (HeLa [6]): 0.04%
- Activity (HeLa [7]): 60.8%
- Activity (HeLa [8]): 2.8%
- Activity (HeLa [9]): 36.5%
- Activity (HeLa [10]): 0.27%
- pIC50 (HeLa [1]): 5.14
- pIC50 (MCF7 [2]): 5.69
- pIC50 (HepG2): 5.70
- pIC50 (SW-620): < 4.00
- pIC50 (MIA PaCa-2): 4.62
- pIC50 (WI-38): 5.07
- Activity (HeLa [11]): 37.9%
- Activity (HeLa [12]): 8.45%
- Activity (HeLa [13]): 53.7%
- Activity (HeLa [14]): 0.2%
- Activity (HeLa [15]): 52.3%
- Activity (HeLa [16]): 8.3%
- Activity (HeLa [17]): 39.5%
- Activity (HeLa [18]): 0.56%
- Activity (MCF7 [19]): 57.9%
- Activity (MCF7 [20]): 13.8%
- Activity (MCF7 [21]): 28.3%
- Activity (MCF7 [22]): 0.42%
- Activity (MCF7 [23]): 54.3%
- Activity (MCF7 [24]): 6.54%
- Activity (MCF7 [25]): 39.2%
- Activity (MCF7 [26]): 0.2%
- Activity (MCF7 [27]): 50.6%
- Activity (MCF7 [28]): 13.9%
- Activity (MCF7 [29]): 35.6%
- Activity (MCF7 [30]): 0.37%
- Activity (MCF7 [31]): 56.6%
- Activity (MCF7 [32]): 5.52%
- Activity (MCF7 [33]): 38%
- Activity (MCF7 [34]): 0.32%

Compound: O=C1O/C(=C\Cn2c(=O)[nH]c(=O)[nH]c2=O)C(O)=C1O
- pIC50 (HeLa [1]): < 4.00
- pIC50 (MCF7 [2]): < 4.00
- pIC50 (HepG2): < 4.00
- pIC50 (SW-620): < 4.00
- pIC50 (MIA PaCa-2): < 4.00
- pIC50 (WI-38): 4.45

Second part, led by results:

- pIC50 (HeLa [1]): 4.11
- pIC50 (MCF7 [2]): 4.07
- pIC50 (HepG2): < 4.00
- pIC50 (SW-620): < 4.00
- pIC50 (MIA PaCa-2): < 4.00
Compound: NC1(CCn2c(=O)[nH]c(=O)[nH]c2=O)OC(=O)C(OCc2ccccc2)=C1OCc1ccccc1 (racemic)
- pIC50 (WI-38): < 4.00

- pIC50 (HeLa [1]): < 4.00
- pIC50 (MCF7 [2]): 4.49
- pIC50 (HepG2): < 4.00
- pIC50 (SW-620): < 4.00
- pIC50 (MIA PaCa-2): < 4.00
Compound: Nc1ccn(CCC2(N)OC(=O)C(OCc3ccccc3)=C2OCc2ccccc2)c(=O)n1 (racemic)
- pIC50 (WI-38): 4.05

- pIC50 (HeLa [1]): 4.35
- pIC50 (MCF7 [2]): 5.42
- pIC50 (HepG2): 4.38
- pIC50 (SW-620): 4.44
- pIC50 (MIA PaCa-2): 4.69
Compound: O=C1O/C(=C\Cn2ncc(=O)[nH]c2=O)C(OCc2ccccc2)=C1OCc1ccccc1
- pIC50 (WI-38): 4.61

- pIC50 (HeLa [1]): < 4.00
- pIC50 (MCF7 [2]): 4.10
- pIC50 (HepG2): < 4.00
- pIC50 (SW-620): < 4.00
- pIC50 (MIA PaCa-2): < 4.00
Compound: Cc1cn(CCC2(N)OC(=O)C(OCc3ccccc3)=C2OCc2ccccc2)c(=O)[nH]c1=O (racemic)
- pIC50 (WI-38): < 4.00
